The target of data set [1] is T1, NAD-dependent protein deacetylase sirtuin-2 (Homo sapiens) (UniProt Q8IXJ6).
T1 sequence (whole entry): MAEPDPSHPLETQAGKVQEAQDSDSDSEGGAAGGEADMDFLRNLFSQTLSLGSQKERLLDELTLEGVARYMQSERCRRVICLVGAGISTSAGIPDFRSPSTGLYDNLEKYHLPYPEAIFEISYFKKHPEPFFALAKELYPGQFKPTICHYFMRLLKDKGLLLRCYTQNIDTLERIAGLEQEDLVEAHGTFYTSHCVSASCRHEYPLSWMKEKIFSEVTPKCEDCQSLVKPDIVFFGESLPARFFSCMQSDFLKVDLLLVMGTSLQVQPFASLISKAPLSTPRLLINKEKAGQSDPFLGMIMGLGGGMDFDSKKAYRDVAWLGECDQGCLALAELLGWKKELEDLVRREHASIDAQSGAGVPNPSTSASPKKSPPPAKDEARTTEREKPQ
Nature of the data set: (§1) Non-competitive inhibition of human recombinant SIRT2 using Z-QPK(Me)2K(Ac) as substrate assessed as decrease in maximal enzyme activity preincubated for 60 mins followed by substrate addition measured after 30 mins by double-reciprocal plot analysis in presence of 5 mM NAD+. The procedure, abridged:
(§2)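 Recombinant human SIRT2 at 0.2 unit/well, preincubated 60 min at 25 °C (400 rpm) with inhibitor at four levels including zero, 2.5% DMSO. Detection reagent (acetylated Z-QPK(Me)2K(Ac)-aminoluciferin, NAD and developer) was premixed 60 min at 37 °C, added, and incubated 30 min at 25 °C before luminescence was read. For line 17, substrate was varied (4.12–333.3 µM) at fixed NAD. For line 16, NAD was varied (four levels) at 38.5 µM substrate. Double-reciprocal plots were made, and their slopes replotted against inhibitor concentration for apparent Ki.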

In data set [2] the target is T2, NAD-dependent protein deacetylase sirtuin-2 (Homo sapiens, UniProt Q8IXJ6).
T2 sequence (Q8IXJ6 whole entry): T1 sequence (whole entry)
The data set is described as §1. As to conditions: read-out: Ki(app). The procedure, abridged: as §2

Data set [3] is described as follows: Cytotoxicity against human IMR90 cells assessed as cell viability after 72 hrs by MTS assay. The format is cell-based. The conditions noted are these: IMR-90, 72 h. For orientation: Tetrazolium assays rely on reduction of a dye to a coloured formazan, in cell work by metabolically active cells.
For the next data set, the species on record is Homo sapiens. Nature of the data set: Inhibition of protease (unknown origin) using deacetylated peptide as substrate assessed as luminescence at 25 uM after 30 mins relative to control. The arrangement: scale not given: the % may be the effect or the level left.
For another data set, the system named is MDA-MB-231. Nature of the data set: Induction of apoptosis in human MDA-MB-231 cells assessed as upregulation of cleaved caspase-3 protein expression at 2 to 8 uM after 24 hrs by Western blot analysis. The format is functional, cell-based. The procedure, abridged: (§3)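 Cells seeded at 50,000 cells/mL in high-glucose DMEM containing compound (0.5% v/v DMSO) and incubated at 37 °C, 5% CO2: HepG2 6 h, MDA-MB-231 24 h. Washed cells were lysed on ice ≥20 min in Tris/NaCl/EDTA/Triton buffer with protease and phosphatase inhibitors, then protein measured by Bradford. SDS-PAGE blots were probed overnight at 4 °C with primary antibodies and detected by HRP/ECL, with re-probing after stripping. Each blot was repeated ≥3 times.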
For orientation: In western blotting, separated proteins are transferred to a membrane and probed.

Data set [4] addresses T1, NAD-dependent protein deacetylase sirtuin-2 (Homo sapiens). Nature of the data set: Inhibition of SIRT2 in human MDA-MB-231 cells assessed as increase in acetylated p53 at Lys382 and alpha-tubulin level at 2 to 4 uM after 24 hrs by Western blot analysis. Type of data set: cell-based. The procedure, abridged: as §3
Data set [5] in a line: Inhibition of luciferase (unknown origin) using deacetylated peptide as substrate assessed as luminescence at 100 uM after 30 mins relative to control. The arrangement: scale not given: the % may be the effect or the level left.
Data set [6] can be described thus: Self-aggregation of the compound in PBS assessed as derived light scattering count rate at 10 uM at pH 7.4 (reference value: 15.5 +/- 0.4 kilocount/sec). Type of data set: physicochemical. The conditions noted are these: buffer, pH 7.4, 10 µM.
A short description of data set [7]: Self-aggregation of the compound in PBS assessed as derived light scattering count rate at 1 uM at pH 7.4 (reference value: 15.5 +/- 0.4 kilocount/sec). The format is physicochemical. As to conditions: buffer, pH 7.4, 1 µM.
The nature of data set [8]: Solubility of the compound in phosphate buffer at pH 7.4 at 25 degC by turbimetric method. Type of data set: physicochemical. The procedure, abridged: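 Turbidimetric solubility. Compound from DMSO stock was added to phosphate buffer pH 7.4 at 1–50 µM final, with 1% v/v DMSO. Plate shaken 30 min at 25 °C and absorbance read at 620 nm. Solubility is assigned to the concentration range where absorbance rises two-fold or more, from 3 separate determinations.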

pIC50, pKi: −log10 of the molar value. Values after ≈ are worked out from the molar mass of the structure shown. Active and inactive are the calls of the source. The calls are words filed in the database; no cut-off is given here.

The values that follow come from ChEMBL document CHEMBL3407343, “Functionalized tetrahydro-1H-pyrido[4,3-b]indoles: a novel chemotype with Sirtuin 2 inhibitory activity” (Eur J Med Chem, 2015).

Usually pKi stands for the negative decadic logarithm of the Ki, by convention in mol/L. One may read the pIC50 as the negative decadic logarithm of the IC50, by convention in mol/L. In general, solubility (kinetic) refers to solubility judged after dilution from a stock solution rather than from solid. As to `CCCCCCCCn1c2c(c3cc(-c4ccc(S(C)(=O)=O)cc4)ccc31)CNCC2`, the inhibition result in data set [1] is “Dose-dependent effect”. In data set [2], the negative logarithm of the Ki (pKi) is 5.64. Moreover, the pIC50 in [3] was 5.57. The Activity in the data set filed under Homo sapiens is 94.9%; in data set [5], 94.3%; in data set [6] it was 95 kC/sec; in [7], 15.6 kC/sec. For the same molecule, the outcome with MDA-MB-231 was Active. The inhibition entry in [4] was “Active”. Further, in data set [8], the kinetic solubility was 3.1 µM (≈ 1.36 µg/mL).
